ChEMBL document CHEMBL3286129, “Optimization of peptidomimetic boronates bearing a P3 bicyclic scaffold as proteasome inhibitors” (Eur J Med Chem, 2014)

Key:
A549 = experiment: Growth inhibition of human A549/ATCC cells; format: functional
[1] = Growth inhibition of human BT549 cells; format: functional
NCI-H322M = experiment: Growth inhibition of human NCI-H322M cells; format: functional
KM12 = experiment: Growth inhibition of human KM12 cells; format: functional
[2] = Cytotoxicity against human renal cancer cells assessed as cell growth at 10 uM relative to control; format: functional; settings: Cancer cell lines, read-out: Activity
Method in brief: (§1)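 Single-concentration screen against a panel of human cancer cell lines. Each value is the mean percent growth across the cell lines of that tumour subpanel.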

Malme-3M = experiment: Growth inhibition of human MALME-3M cells; format: functional
[3] = Growth inhibition of human OVCAR8 cells; format: functional
PC-3 = experiment: Growth inhibition of human PC3 cells; format: functional
MDA-MB-468 = experiment: Growth inhibition of human MDA-MB-468 cells; format: functional
[4] = Growth inhibition of human HCC2998 cells; format: functional; settings: HCC 2998
[5] = Cytotoxicity against human ovarian cancer cells assessed as cell growth at 10 uM relative to control; format: functional; settings: Cancer cell lines, read-out: Activity; method in brief: as §1
[6] = Growth inhibition of human UO31 cells; format: functional; settings: UO-31
SW-620 = experiment: Growth inhibition of human SW620 cells; format: functional
[7] = Growth inhibition of human UACC257 cells; format: functional
U-251 = experiment: Growth inhibition of human U251 cells; format: functional
K562 = experiment: Growth inhibition of human K562 cells; format: functional
MDA-MB-435 = experiment: Growth inhibition of human MDA-MB-435 cells; format: functional
A498 = experiment: Growth inhibition of human A498 cells; format: functional
Chymotrypsinogen A = Chymotrypsinogen A (Bos taurus, UniProt P00766); experiment: Inhibition of bovine pancreatic alpha-chymotrypsin using Suc-Leu-Leu-Val-Tyr-AMC as substrate by fluorescence assay
Method in brief: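 Enzyme incubated at 20 °C in 50 mM Tris pH 8.0, 100 mM NaCl, 5 mM EDTA, 7.5% DMSO with varied inhibitor concentrations. Substrate hydrolysis followed for 10 min. Ki from progress curves; mean of three determinations.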

[8] = Cytotoxicity against human melanoma cells assessed as cell growth at 10 uM relative to control; format: functional; settings: read-out: Activity; method in brief: as §1
SF-268 = experiment: Growth inhibition of human SF268 cells; format: functional
MDA-MB-231 = experiment: Growth inhibition of human MDA-MB-231 cells; format: functional
[9] = Growth inhibition of human OVCAR4 cells; format: functional
[10] = Cytotoxicity against human leukemia cells assessed as cell growth at 10 uM relative to control; format: functional; settings: read-out: Activity; method in brief: as §1
[11] = Growth inhibition of human OVCAR5 cells; format: functional; settings: OVCAR-5
RPMI-8226 = experiment: Growth inhibition of human RPMI8226 cells; format: functional
HT-29 = experiment: Growth inhibition of human HT-29 cells; format: functional
CCRF-CEM = experiment: Growth inhibition of human CCRF-CEM cells; format: functional
MCF7 = experiment: Growth inhibition of human MCF7 cells; format: functional
[12] = target: T1, Proteasome Macropain subunit MB1 (Homo sapiens) (UniProt P28074); experiment: Inhibition of chymotrypsin-like activity of 20S proteasome in human erythrocytes using Suc-Leu-Leu-Val-Tyr-AMC as substrate at 20 uM by fluorescence assay relative to control
T1 sequence (whole entry): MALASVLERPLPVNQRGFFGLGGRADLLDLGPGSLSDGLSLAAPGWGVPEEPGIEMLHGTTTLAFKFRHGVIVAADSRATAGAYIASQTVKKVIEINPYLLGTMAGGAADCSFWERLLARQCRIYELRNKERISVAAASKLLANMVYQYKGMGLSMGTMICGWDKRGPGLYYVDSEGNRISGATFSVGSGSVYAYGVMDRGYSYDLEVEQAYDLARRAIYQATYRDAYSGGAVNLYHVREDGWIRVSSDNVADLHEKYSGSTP
Method in brief: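 Single inhibitor concentration, equivalent DMSO as negative control. AMC fluorescence read at ex 380/em 460 nm; percent inhibition of ChT-L activity.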

NCI-H460 = experiment: Growth inhibition of human NCI-H460 cells; format: functional
SK-OV-3 = experiment: Growth inhibition of human SKOV3 cells; format: functional
SNB-19 = experiment: Growth inhibition of human SNB19 cells; format: functional
[13] = read-out: LC50 (the source's name)

## CC(C)C[C@H](NC(=O)CCn1ccc2ccccc2c1=O)B(O)O
A549
  GI50: 8.41 µM
  TGI: > 100 µM
A549; [13]
  CC50: > 100 µM
[1]; BT-549
  GI50: 2.21 µM
  TGI: 17.1 µM
[1]; BT-549, read-out: LC50 (the source's name)
  CC50: > 100 µM
NCI-H322M
  GI50: 76.8 µM
  TGI: > 100 µM
NCI-H322M; [13]
  CC50: > 100 µM
KM12
  GI50: 7.51 µM
  LC50: > 100 µM
  TGI: 29.8 µM
[2]
  growth at 10 µM: 32.3%
Malme-3M
  GI50: 2.58 µM
  TGI: 9.89 µM
Malme-3M; [13]
  CC50: > 100 µM
[3]; OVCAR-8
  GI50: 15.3 µM
  TGI: > 100 µM
[3]; OVCAR-8, read-out: LC50 (the source's name)
  CC50: > 100 µM
PC-3
  GI50: 5.77 µM
  TGI: > 100 µM
PC-3; [13]
  CC50: > 100 µM
MDA-MB-468
  GI50: 1.38 µM
  TGI: 7.08 µM
MDA-MB-468; [13]
  CC50: > 100 µM
[4]
  GI50: 6.08 µM
  LC50: 66.4 µM
  TGI: 21.3 µM
[5]
  growth at 10 µM: 73.1%
[6]
  GI50: 3.92 µM
  LC50: > 100 µM
  TGI: 35.3 µM
SW-620
  GI50: 3 µM
  LC50: 93.4 µM
  TGI: 12 µM
[7]; UACC-257
  GI50: 3.68 µM
  TGI: 33.8 µM
[7]; UACC-257, read-out: LC50 (the source's name)
  CC50: > 100 µM
U-251
  GI50: 4.23 µM
  TGI: > 100 µM
U-251; [13]
  CC50: > 100 µM
K562
  GI50: 4.97 µM
  TGI: > 100 µM
K562; [13]
  CC50: > 100 µM
MDA-MB-435
  GI50: 1.27 µM
  TGI: 2.81 µM
MDA-MB-435; [13]
  CC50: 6.24 µM
A498
  GI50: 1.22 µM
  LC50: > 100 µM
  TGI: 4.79 µM
Chymotrypsinogen A
  Ki: Not Active
[8]
  growth at 10 µM: 30.5%
SF-268
  GI50: 5.69 µM
  LC50: > 100 µM
  TGI: 30.4 µM
MDA-MB-231
  GI50: 9.45 µM
  TGI: 59.3 µM
MDA-MB-231; [13]
  CC50: > 100 µM
[9]; OVCAR-4
  GI50: 17 µM
  TGI: > 100 µM
[9]; OVCAR-4, read-out: LC50 (the source's name)
  CC50: > 100 µM
[10]
  growth at 10 µM: 21.1%
[11]
  GI50: 18.8 µM
  LC50: > 100 µM
  TGI: > 100 µM
RPMI-8226
  GI50: 1.06 µM
  TGI: 7.07 µM
RPMI-8226; [13]
  CC50: > 100 µM
HT-29
  GI50: 3.68 µM
  LC50: > 100 µM
  TGI: 48.7 µM
CCRF-CEM
  GI50: 2.02 µM
  TGI: 25.4 µM
CCRF-CEM; [13]
  CC50: > 100 µM
MCF7
  GI50: 4.35 µM
  TGI: > 100 µM
MCF7; [13]
  CC50: > 100 µM
[12]
  inhibition: > 40%
NCI-H460
  GI50: 13 µM
  LC50: > 100 µM
  TGI: 56.2 µM
SK-OV-3
  GI50: 4.72 µM
  LC50: > 100 µM
  TGI: 81.3 µM
SNB-19
  GI50: 8.02 µM
  TGI: > 100 µM
SNB-19; [13]
  CC50: > 100 µM
